Test results as given in publication PMC7471454 (Acta Pharmacologica Sinica, 2019).
“Also recorded” adds a separate entry of the source.

What was measured:
[1] = target: hNav1.7 channels (Homo sapiens, UniProt Q15858); assay: cell-based; settings: for inhibitory activity against Nav1.7 (in words): HEK293 cells stably expressing hNav1.7; for Nav1.7/Nav1.5 selectivity (in words): Nav1.7 versus Nav1.5; for activity toward Nav1.7 relative to 10h: higher than that of 10h
[2] = target: hNav1.5 channels (Homo sapiens, UniProt Q14524); assay: Whole-cell voltage-clamp on human Nav1.5 channels stably expressed in CHL cells; assay type: cell-based
How it was run: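 CHL cells stably expressing hNav1.5 were selected in G418 (500 µg/mL), plated on poly-L-lysine coverslips and used within 24 h. Whole-cell voltage clamp at room temperature, with CsF pipette and NaCl bath (pH 7.3); DMSO ≤0.5% final. After 5 min at −80 mV: hold −40 mV, 20 ms prepulse to −150 mV, 10 ms pulse to 0 mV at 1 Hz. Peak IDrug/IControl was fitted to a 3-parameter Hill equation for IC50.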

[3] = test system: native sodium currents in mouse DRG neurons; assay: Native sodium currents in isolated DRG neurons; assay type: cell-based; settings: for reduction of sodium current amplitude: mouse DRG neurons
[4] = test system: acetic acid-induced writhing in ICR mice; assay: Acetic acid-induced writhing test; assay type: in vivo, mouse; settings: i.p. 30 min before 1.5% acetic acid, writhes counted for 30 min
How it was run: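 Male ICR mice (22–28 g) received test compound i.p. in 5% DMSO/95% (0.5% carboxymethyl cellulose sodium) at 0.2 mL/10 g, 30 min before i.p. 1.5% acetic acid (10 mL/kg). Writhes, defined as abdominal contraction with body elongation and hind-limb extension, were counted over 30 min under blinded assessment. Indomethacin 30 mg/kg p.o. was given 60 min prior as reference. n = 6–12; one-way ANOVA.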

[5] = test system: neuronal excitability of small-diameter DRG neurons; assay: Firing frequency of DRG neurons; assay type: cell-based, mouse; settings: 500 ms current injection, 10 and 100 nmol/L

hNav1.5 channels, sequence (Q14524 whole entry): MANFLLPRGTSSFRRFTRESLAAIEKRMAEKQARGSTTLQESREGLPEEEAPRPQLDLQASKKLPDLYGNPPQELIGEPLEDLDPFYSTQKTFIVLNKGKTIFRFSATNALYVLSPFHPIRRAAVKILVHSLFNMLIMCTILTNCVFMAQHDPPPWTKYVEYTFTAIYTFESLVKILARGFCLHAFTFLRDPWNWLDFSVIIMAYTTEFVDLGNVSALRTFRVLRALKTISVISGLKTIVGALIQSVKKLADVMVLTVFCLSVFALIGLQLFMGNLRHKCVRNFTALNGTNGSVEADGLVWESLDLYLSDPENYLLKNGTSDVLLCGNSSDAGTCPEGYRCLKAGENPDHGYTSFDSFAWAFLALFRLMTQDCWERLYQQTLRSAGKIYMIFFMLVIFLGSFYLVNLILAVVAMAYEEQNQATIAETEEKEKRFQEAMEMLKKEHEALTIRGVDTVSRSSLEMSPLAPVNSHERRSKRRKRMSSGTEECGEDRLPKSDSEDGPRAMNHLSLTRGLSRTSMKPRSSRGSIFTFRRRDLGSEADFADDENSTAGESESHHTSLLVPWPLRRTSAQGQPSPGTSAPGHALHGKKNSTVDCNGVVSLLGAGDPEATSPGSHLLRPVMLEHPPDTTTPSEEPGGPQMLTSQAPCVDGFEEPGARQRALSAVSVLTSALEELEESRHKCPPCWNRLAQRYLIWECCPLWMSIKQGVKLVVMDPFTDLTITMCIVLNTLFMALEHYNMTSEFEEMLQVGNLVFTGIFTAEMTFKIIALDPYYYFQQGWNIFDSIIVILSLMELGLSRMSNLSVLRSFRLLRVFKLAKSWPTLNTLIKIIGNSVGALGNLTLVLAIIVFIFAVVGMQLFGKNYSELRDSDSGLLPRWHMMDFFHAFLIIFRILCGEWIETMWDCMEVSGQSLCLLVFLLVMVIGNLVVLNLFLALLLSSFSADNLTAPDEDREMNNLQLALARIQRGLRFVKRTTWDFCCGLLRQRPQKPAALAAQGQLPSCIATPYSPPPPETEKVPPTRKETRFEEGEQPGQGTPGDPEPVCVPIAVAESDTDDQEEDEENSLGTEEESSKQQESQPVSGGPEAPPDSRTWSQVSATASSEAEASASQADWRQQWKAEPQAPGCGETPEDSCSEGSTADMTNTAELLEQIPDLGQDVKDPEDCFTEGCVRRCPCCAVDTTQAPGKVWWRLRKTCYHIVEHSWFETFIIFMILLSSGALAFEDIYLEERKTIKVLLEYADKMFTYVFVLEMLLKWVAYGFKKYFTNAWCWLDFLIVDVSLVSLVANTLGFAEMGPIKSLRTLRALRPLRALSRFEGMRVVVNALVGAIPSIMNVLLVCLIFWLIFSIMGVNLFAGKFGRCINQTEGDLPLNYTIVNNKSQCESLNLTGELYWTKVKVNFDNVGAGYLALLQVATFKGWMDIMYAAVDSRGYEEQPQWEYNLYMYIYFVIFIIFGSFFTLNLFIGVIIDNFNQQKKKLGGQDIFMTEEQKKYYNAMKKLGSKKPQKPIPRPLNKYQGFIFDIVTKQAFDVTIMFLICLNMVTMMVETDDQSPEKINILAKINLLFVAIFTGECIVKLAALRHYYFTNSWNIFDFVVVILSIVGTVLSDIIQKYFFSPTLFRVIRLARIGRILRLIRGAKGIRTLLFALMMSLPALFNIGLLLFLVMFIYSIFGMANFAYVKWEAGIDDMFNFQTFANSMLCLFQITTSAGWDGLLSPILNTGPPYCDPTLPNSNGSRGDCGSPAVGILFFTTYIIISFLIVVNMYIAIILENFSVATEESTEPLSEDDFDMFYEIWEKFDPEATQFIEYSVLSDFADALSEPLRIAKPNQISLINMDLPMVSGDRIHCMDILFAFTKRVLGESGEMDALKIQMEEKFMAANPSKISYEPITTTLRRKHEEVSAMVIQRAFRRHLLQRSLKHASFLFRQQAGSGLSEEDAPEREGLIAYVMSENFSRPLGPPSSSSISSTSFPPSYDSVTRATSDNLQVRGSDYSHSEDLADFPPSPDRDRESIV

Row | inhibitory activity against Nav1.7 (in words) [1] | IC50 [1] [nM] | Structure (SMILES) | also measured
1 | weak |  | CN(CCc1ccccc1)CC(CCC12CCC(c3ccccc31)c1ccccc12)Oc1ccc(S(=O)(=O)Nc2ncns2)cc1C#N (centres unmarked) [10f, 3-cyano-4-((4-(9,10-dihydro-9,10-ethanoanthracen-9-yl)-1-(methyl(phenethyl)amino)butan-2-yl)oxy)-N-(1,2,4-thiadiazol-5-yl)benzenesulfonamide] | 
2 |  | 12.5 | N#Cc1cc(S(=O)(=O)Nc2ncns2)ccc1OC(CCC12CCC(c3ccccc31)c1ccccc12)COCCN1CCCCC1 (centres unmarked) [10p, 3-cyano-4-((4-(9,10-dihydro-9,10-ethanoanthracen-9-yl)-1-(2-(piperidin-1-yl)ethoxy)butan-2-yl)oxy)-N-(1,2,4-thiadiazol-5-yl)benzenesulfonamide] | Nav1.7/Nav1.5 selectivity (in words) [1]: good selectivity
3 | maintained the activity of 10a |  | CN(Cc1ccc(C(F)(F)F)cc1)CC(CCC12CCC(c3ccccc31)c1ccccc12)Oc1ccc(S(=O)(=O)Nc2ncns2)cc1C#N (centres unmarked) [10g, 3-cyano-4-((4-(9,10-dihydro-9,10-ethanoanthracen-9-yl)-1-(methyl(4-(trifluoromethyl)benzyl)amino)butan-2-yl)oxy)-N-(1,2,4-thiadiazol-5-yl)benzenesulfonamide] | 
4 |  | ~10 | CNCCOCC(CCC12CCC(c3ccccc31)c1ccccc12)Oc1ccc(S(=O)(=O)Nc2ncns2)cc1C#N (centres unmarked) [10l, 3-cyano-4-((4-(9,10-dihydro-9,10-ethanoanthracen-9-yl)-1-(2-(methylamino)ethoxy)butan-2-yl)oxy)-N-(1,2,4-thiadiazol-5-yl)benzenesulfonamide] | Nav1.7/Nav1.5 selectivity (in words) [1]: well maintained
5 |  |  | N#Cc1cc(S(=O)(=O)Nc2ncns2)ccc1OC(CCC12CCC(c3ccccc31)c1ccccc12)COCc1ccccc1 (centres unmarked) [10j, 4-((1-(benzyloxy)-4-(9,10-dihydro-9,10-ethanoanthracen-9-yl)butan-2-yl)oxy)-3-cyano-N-(1,2,4-thiadiazol-5-yl)benzenesulfonamide] | activity toward Nav1.7 relative to 10h [1]: 10 times
6 | maintained the activity of 10a |  | CC(C)N(C)CC(CCC12CCC(c3ccccc31)c1ccccc12)Oc1ccc(S(=O)(=O)Nc2ncns2)cc1C#N (centres unmarked) [10c, 3-cyano-4-((4-(9,10-dihydro-9,10-ethanoanthracen-9-yl)-1-(isopropyl(methyl)amino)butan-2-yl)oxy)-N-(1,2,4-thiadiazol-5-yl)benzenesulfonamide] | 
7 | weak |  | C=CCN(C)CC(CCC12CCC(c3ccccc31)c1ccccc12)Oc1ccc(S(=O)(=O)Nc2ncns2)cc1C#N (centres unmarked) [10d, 4-((1-(allyl(methyl)amino)-4-(9,10-dihydro-9,10-ethanoanthracen-9-yl)butan-2-yl)oxy)-3-cyano-N-(1,2,4-thiadiazol-5-yl)benzenesulfonamide] | 
8 |  | 2.98 | CN1CC(OCC(CCC23CCC(c4ccccc42)c2ccccc23)Oc2ccc(S(=O)(=O)Nc3ncns3)cc2C#N)C1 (centres unmarked) [10m, 3-cyano-4-((4-(9,10-dihydro-9,10-ethanoanthracen-9-yl)-1-((1-methylazetidin-3-yl)oxy)butan-2-yl)oxy)-N-(1,2,4-thiadiazol-5-yl)benzenesulfonamide] | 
9 |  | 33.5 | N#Cc1cc(S(=O)(=O)Nc2ncns2)ccc1OC(CCC12CCC(c3ccccc31)c1ccccc12)COCCN1CCOCC1 (centres unmarked) [10q, 3-cyano-4-((4-(9,10-dihydro-9,10-ethanoanthracen-9-yl)-1-(2-morpholinoethoxy)butan-2-yl)oxy)-N-(1,2,4-thiadiazol-5-yl)benzenesulfonamide] | Nav1.7/Nav1.5 selectivity (in words) [1]: good selectivity
10 |  | ~10 | CN(C)CCOCC(CCC12CCC(c3ccccc31)c1ccccc12)Oc1ccc(S(=O)(=O)Nc2ncns2)cc1C#N (centres unmarked) [10k, 3-cyano-4-((4-(9,10-dihydro-9,10-ethanoanthracen-9-yl)-1-(2-(dimethylamino)ethoxy)butan-2-yl)oxy)-N-(1,2,4-thiadiazol-5-yl)benzenesulfonamide] | Nav1.7/Nav1.5 selectivity (in words) [1]: well maintained
11 | not as good as that of MPT |  | CCNCC(CC12CCC(c3ccccc31)c1ccccc12)Oc1ccc(S(=O)(=O)Nc2ncns2)cc1C#N (centres unmarked) [9b, 3-cyano-4-((1-(9,10-dihydro-9,10-ethanoanthracen-9-yl)-3-(ethylamino)propan-2-yl)oxy)-N-(1,2,4-thiadiazol-5-yl)benzenesulfonamide] | 
12 | not as good as that of MPT |  | CNCC(CC12CCC(c3ccccc31)c1ccccc12)Oc1ccc(S(=O)(=O)Nc2ncns2)cc1C#N (centres unmarked) [9a, 3-cyano-4-((1-(9,10-dihydro-9,10-ethanoanthracen-9-yl)-3-(methylamino)propan-2-yl)oxy)-N-(1,2,4-thiadiazol-5-yl)benzenesulfonamide] | 
13 | weak |  | CCN(C)CC(CCC12CCC(c3ccccc31)c1ccccc12)Oc1ccc(S(=O)(=O)Nc2ncns2)cc1C#N (centres unmarked) [10b, 3-cyano-4-((4-(9,10-dihydro-9,10-ethanoanthracen-9-yl)-1-(ethyl(methyl)amino)butan-2-yl)oxy)-N-(1,2,4-thiadiazol-5-yl)benzenesulfonamide] | 
14 |  | 5.38 | N#Cc1cc(S(=O)(=O)Nc2ncns2)ccc1OC(CCC12CCC(c3ccccc31)c1ccccc12)COCCN1CCC1 (centres unmarked) [10n, 4-((1-(2-(azetidin-1-yl)ethoxy)-4-(9,10-dihydro-9,10-ethanoanthracen-9-yl)butan-2-yl)oxy)-3-cyano-N-(1,2,4-thiadiazol-5-yl)benzenesulfonamide] | Nav1.7/Nav1.5 selectivity (in words) [1]: good selectivity
15 |  | 0.64 ± 0.3 | N#Cc1cc(S(=O)(=O)Nc2ncns2)ccc1OC(CCC12CCC(c3ccccc31)c1ccccc12)COCCN1CCCC1 (centres unmarked) [10o, 3-cyano-4-((4-(9,10-dihydro-9,10-ethanoanthracen-9-yl)-1-(2-(pyrrolidin-1-yl)ethoxy)butan-2-yl)oxy)-N-(1,2,4-thiadiazol-5-yl)benzenesulfonamide] | IC50 [2]: 33600 nM; selectivity for Nav1.7 over Nav1.5 ([1]; from the Nav1.5 and Nav1.7 IC50): > 50 000 times; reduction of sodium current amplitude ([3]; 10 nmol/L): 24% ± 6%; reduction of sodium current amplitude ([3]; 100 nmol/L): 40% ± 6%; effect on native sodium currents (in words) ([3]; mouse small-sized DRG neurons, 10 and 100 nmol/L): dose-dependently decreased the sodium currents; effect on acetic acid-induced writhing (in words) [4]: dose-dependently decreased; effect on action potentials / firing frequency (in words) [5]: dramatically suppressed depolarizing current-elicited neuronal discharge; also recorded: dose-dependently suppressed
16 | not as good as that of MPT |  | CC(C)NCC(CC12CCC(c3ccccc31)c1ccccc12)Oc1ccc(S(=O)(=O)Nc2ncns2)cc1C#N (centres unmarked) [9c, 3-cyano-4-((1-(9,10-dihydro-9,10-ethanoanthracen-9-yl)-3-(isopropylamino)propan-2-yl)oxy)-N-(1,2,4-thiadiazol-5-yl)benzenesulfonamide] | 
17 |  |  | CCOCC(CCC12CCC(c3ccccc31)c1ccccc12)Oc1ccc(S(=O)(=O)Nc2ncns2)cc1C#N (centres unmarked) [10i, 3-cyano-4-((4-(9,10-dihydro-9,10-ethanoanthracen-9-yl)-1-ethoxybutan-2-yl)oxy)-N-(1,2,4-thiadiazol-5-yl)benzenesulfonamide] | activity toward Nav1.7 relative to 10h [1]: 10 times
18 | maintained the activity of 10a |  | C#CCN(C)CC(CCC12CCC(c3ccccc31)c1ccccc12)Oc1ccc(S(=O)(=O)Nc2ncns2)cc1C#N (centres unmarked) [10e, 3-cyano-4-((4-(9,10-dihydro-9,10-ethanoanthracen-9-yl)-1-(methyl(prop-2-yn-1-yl)amino)butan-2-yl)oxy)-N-(1,2,4-thiadiazol-5-yl)benzenesulfonamide] | 
19 |  |  | Nc1[nH]ncc1-c1cc(Cl)ccc1Oc1cc(F)c(S(=O)(=O)Nc2cscn2)cc1Cl [PF-05089771, 4-[2-(5-Amino-1H-pyrazol-4-yl)-4-chlorophenoxy]-5-chloro-2-fluoro-N-1,3-thiazol-4-ylbenzenesulfonamide, reference compound] | effect on acetic acid-induced writhing (in words) [4]: dose-dependently decreased; effect on action potentials / firing frequency (in words) [5]: dose-dependently suppressed
